Screening results deposited in PubChem BioAssay by SRMLSC.
The full list was thinned out, with hits kept by preference.
PTEN del growth – growth suppression of PTEN-null HCT116, primary screen, cell-based, CellTiter-Glo | viability, % at 10 µM | 1.2% of 140,000 active | HCT116 PTEN-null viability, 60 h; hits give low values;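 active = viability at or below a set limit, 4 SD under the median of all tested compounds, cut at about 3.7% in these data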;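 also: PTEN knockout HCT116 line with beta catenin targeted HCT116 as companion control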
H69AR inhibit – proliferation blockers of H69AR lung cancer cells, primary screen, cell-based, human, 86K library. H69AR lung tumor viability, ATP luminescence, 72 h; hits give low values. viability, % at 10 µM. 6% of 85,000 active. AID 598, 2007;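 active = viability at or below 40%; inactive = viability above 40%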;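 also: multidrug resistant small cell line overexpressing MRP-1 efflux transporter; 100% = mean luminescence of untreated control wells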
Lung fibro prol – antiproliferative effect on LL 47 fibroblasts – human, LL 47 cells, CellTiter-Glo luminescence, primary screen. LL 47 human lung fibroblast viability, ATP luminescence; hits give low values. viability, % at 10 µM. 1.1% of 85,000 active;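 active = viability at or below 50% in the single dose screen; inactive = viability above 50%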;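 also: compound exposure lasted 72 h before the ATP readout; 100% = median luminescence of untreated cell-only wells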
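Benchmarks: Cell-only wells, no compound | Test system: LL 47 human lung fibroblasts, passage 12 or lower | Input: 1,150 cells/well | Measured by: CellTiter-Glo luminescence measuring cellular ATP | Medium: IMEM, 15% FBS supplement | Schedule: Overnight attachment after seeding, then 72 h compound exposure at 37 °C | Doses: Compound addition at 0.1% DMSO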
HCT116 bCat-KO – primary screen for growth suppressors in beta-catenin knockout HCT116 cells (colon tumor, human); HCT116 beta-catenin knockout viability, CellTiter-Glo, 60 h; hits give low values; viability, % at 10 µM; 1.5% of 140,000 active;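 active = viability at or under a set limit, the compound median less 4 SD, cut at about 6% in these data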;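 also: 0% = Hyamine 1622 control at 20 µM and 100% = untreated cell control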
HUVEC inhibit – inhibitors of HUVEC proliferation, primary screen, cell-based, 384-well. CellTiter-Glo luminescence, 72 h; hits give low values. viability, % at 10 µM (by protocol). 1.1% of 86,000 active;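 active = viability at or below 30%; inactive = viability above 30%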;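 also: 100% = median luminescence of DMSO-only cell control wells on each plate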
An asterisk follows results filed as active; · = not tested or not shown.

SMILES	PTEN del growth	H69AR inhibit	Lung fibro prol	HCT116 bCat-KO	HUVEC inhibit
COc1ccccc1-n1c(N)c(C(=O)NCC2CCCO2)c2nc3ccccc3nc21 (centres undefined)	67.6	53.2	80.2	70.7	64.7
COC(=O)c1ccccc1NC(=O)COC(C)=O	80.3	6.0*	·	73.8	101.4
Cc1cc(SCC(=O)c2cccs2)n2nc(C)c(-c3ccc(Cl)cc3)c2n1	64.5	·	·	68.7	·
Cc1cc(C(=O)OCC(=O)NCc2ccco2)c(C)n1-c1ccc(F)cc1	18.8	20.7*	60.8	14.3	45.1
COc1cc(NC(=O)Cn2nc(Cc3cccnc3)c3ccccc3c2=O)cc(OC)c1OC	91.7	74.0	93.7	84.0	90.5
CCOc1c2ccc(C(=O)NCc3ccc4c(c3)OCO4)cc2nn1CCOC	93.4	·	·	96.8	·
Cc1ccc(-c2nc3ccccc3[nH]2)cc1NC(=O)c1ccco1	85.9	·	106.9	95.0	96.5
O=C(N/N=C/c1ccccc1)c1sccc1OCc1ccc(F)cc1	66.5	·	·	72.9	·
CCOC(=O)c1c(NC(=O)CSc2nnnn2-c2ccc3c(c2)OCCO3)sc(C)c1C	81.8	36.1*	86.8	76.8	92.7
CCN(CC)S(=O)(=O)c1ccc(N2C(=O)CC2(/C=C/c2ccccc2)C(=O)NC2CCCC2)cc1 (centres undefined)	72.6	·	·	80.8	·
Cc1nc2cc(N3CCCCC3)c(NC(=O)c3cccnc3)cc2c(=O)n1Cc1ccccc1	102.3	32.9*	38.4*	102.5	71.9
S=C(Nc1ccc(Cl)c(Cl)c1)NC1CCCCC1	4.8	·	·	7.9	·
CCOC(=O)c1c(CN2CCN(c3ccccc3)CC2)oc2ccc(O)cc12	69.5	30.6*	91.8	86.3	27.3*
COc1ccc(S(=O)(=O)n2nc(OC(=O)c3c(-c4ccccc4Cl)noc3C)cc2N)cc1	93.8	28.1*	109.9	96.6	83.0
CN(CC(=O)NC1CCCCCC1)S(=O)(=O)c1ccc2c(c1)n(C)c(=O)c(=O)n2C	99.8	89.0	97.8	92.6	102.2
O=C(COc1ncnc2c(Cl)cc(Cl)cc12)Nc1cc([N+](=O)[O-])ccc1Cl	88.4	·	·	92.4	·
CCc1ccc2nc(NC(=O)c3cc(C)on3)sc2c1	24.5	17.3*	74.9	31.2	70.8
CN(C)CCCN(C(=O)CCc1ccccc1)c1nc2ccc(Cl)cc2s1	1.7*	·	·	1.5*	·
O=C1C(Cl)=C(N2CCOCC2)C(=O)N1c1ccccc1Cl	91.4	28.4*	·	97.4	101.1
c1ccc(N2CCN(c3nc(NCc4ccco4)c4ccccc4n3)CC2)cc1	3.1*	·	·	2.4*	·
COc1cccc(-n2nnc3c(=O)n(CC(=O)N4CCC(Cc5ccccc5)CC4)cnc32)c1	67.8	29.8*	93.7	65.6	74.9
CCOc1cc2[nH]c(=O)n(CCc3ccc(OC)c(OC)c3)c(=O)c2cc1OCC	63.0	35.6*	96.3	83.5	87.8
N#Cc1sc2nc(N3CCCCC3)c3c(c2c1N)CCCC3	13.0	23.0*	90.7	7.6	7.4*
CC(=O)Oc1c(S(=O)(=O)c2ccc(C)cc2)c(C)nn1C(C)(C)C	99.6	91.3	102.4	103.7	107.6
Oc1ccc(-c2csc(-c3ccccc3)n2)cc1O	84.3	19.8*	72.2	83.3	29.0*
SMILES	PTEN del growth	H69AR inhibit	Lung fibro prol	HCT116 bCat-KO	HUVEC inhibit
c1ccc(-c2nc(NCc3ccco3)c3ccccc3n2)nc1	7.7	16.0*	55.4	8.3	48.4
Cc1ccsc1C(=O)Nc1cc(C(C)(C)C)nn1-c1ccccc1	92.6	·	·	110.1	·
CCOC(=O)c1sc(NC(=O)CCn2nnc3ccccc32)c(C(=O)OCC)c1C	·	36.4*	95.4	·	56.8
CCOC(=O)c1[nH]c2c(c1C)C(=O)CC(c1ccco1)C2 (centres undefined)	11.8	41.3	58.8	9.6	39.8
COc1ccc(NC(=O)CN(C2CCCCC2)S(C)(=O)=O)cc1OC	100.3	83.5	95.9	111.5	98.8
CC1(C)NC(=O)N(CCOCCOc2ccc3ccccc3c2Br)C1=O	77.3	32.5*	89.5	78.1	78.1
CCOC(=O)CSc1nc(C)c2ccc(C)cc2n1	91.7	86.3	107.0	83.4	100.0
Cc1ccc(-n2c(C)c3c(C)nnc(C)c3c2C)cc1C	8.5	32.4*	93.4	4.0*	101.6
Cc1ccc(NC(=O)c2ccc(NCCN)c([N+](=O)[O-])c2)cc1Cl	3.9	·	·	3.4*	·
O=C(O)c1ccc(CNCc2ccc(Cl)cc2)cc1	103.9	·	·	93.8	·
NC(=O)c1cnccn1	103.6	·	·	99.7	·
Cc1cccn2c(=O)c3cc(C(=O)NCc4ccco4)c(=N)n(C(C)C)c3nc12	70.6	69.9	100.3	67.7	94.3
Cc1cc2c(c(SCC(=O)NCCc3ccccc3)n1)C(=O)OC2	97.9	85.7	98.9	98.5	107.1
Cc1ccc(S(=O)(=O)c2c(C)nn(C(C)(C)C)c2OC(=O)c2cccs2)cc1	74.1	109.7	101.2	77.5	12.2*
Cn1ccnc1SCC(=O)c1ccc(Br)cc1	72.8	28.7*	95.9	81.0	87.8
CCCCn1c(/N=C/c2c[nH]c3ccccc23)nc2ccccc21	48.5	1.9*	83.4	31.8	60.4
COCCOC(=O)c1[nH]c2c(c1C)C(=O)CC(c1ccco1)C2 (centres undefined)	19.2	26.1*	53.2	17.2	44.8
COc1ccc(OC)c(-n2nnnc2SCC(=O)Nc2ccc3c(c2)OCCO3)c1	101.6	43.0	81.8	101.8	18.4*
CC1=C(C)CC(C(=O)NNC(=O)c2csc(C)c2C)C(C(=O)O)C1 (centres undefined)	100.5	·	·	96.9	·
Cc1ccc2[nH]c(=O)c(CN(Cc3ccco3)C(=O)c3cccs3)cc2c1	90.7	82.6	94.6	91.0	91.9
COc1ccccc1CNC(=O)C1CCN(Cc2nc(-c3ccc(Cl)cc3)oc2C)CC1	·	66.4	102.9	·	42.2
Cc1cc(NC(=O)CSc2nnc3c(C)cc4c(C)ccc(C)c4n23)no1	31.9	25.7*	71.5	30.9	50.7
O=C1Cn2c(nc3ccccc32)N1c1cccc(C(F)(F)F)c1	98.4	83.9	100.2	92.0	85.5
O=C(COC(=O)C1(c2ccccc2F)CCCC1)N1CCOCC1	93.7	100.5	100.4	96.1	101.8
Cc1cccc(NC(=O)c2ccc(N(C)C3CCCCC3)c([N+](=O)[O-])c2)n1	52.1	·	·	61.9	·
